Laboratory results published in ChEMBL document CHEMBL1131143, “Predictive models for GABAA/benzodiazepine receptor subtypes: studies of quantitative structure-activity relationships for imidazobenzodiazepines at five recombinant GABAA/benzodiazepine receptor subtypes [alphaxbeta3gamma2 (x = 1-3, 5, and 6)] via comparative molecular field analysis” (J Med Chem, 1998).
pKi: −log10 of the molar value.

What was measured:
Type in all cases: protein-complex assay
[1] = molecular target: T1, GABA-A receptor; alpha-6/beta-3/gamma-2 (Homo sapiens, UniProt P18507+P28472+Q16445); assay: Inhibition of Gamma-aminobutyric acid A receptor alpha-6-beta-3-gamma-2 at 1 uM
Method in brief: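 Competition binding on Ltk⁻ cells expressing human α6β3γ2, radioligand [³H]Ro 15-4513. Cells scraped into PBS, spun at 3000g, resuspended in 10 mM KH₂PO₄/100 mM KCl pH 7.4. Nonspecific binding with 10⁻⁵ M diazepam; 1 h to equilibrium at 4 °C; filtration, ice-cold buffer wash, scintillation counting.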

[2] = molecular target: T2, GABA-A receptor; alpha-5/beta-3/gamma-2 (Homo sapiens, UniProt P18507+P28472+P31644); assay: Binding affinity for Gamma-aminobutyric acid A receptor alpha-5-beta-3-gamma-2
T2 sequence (P18507 whole entry): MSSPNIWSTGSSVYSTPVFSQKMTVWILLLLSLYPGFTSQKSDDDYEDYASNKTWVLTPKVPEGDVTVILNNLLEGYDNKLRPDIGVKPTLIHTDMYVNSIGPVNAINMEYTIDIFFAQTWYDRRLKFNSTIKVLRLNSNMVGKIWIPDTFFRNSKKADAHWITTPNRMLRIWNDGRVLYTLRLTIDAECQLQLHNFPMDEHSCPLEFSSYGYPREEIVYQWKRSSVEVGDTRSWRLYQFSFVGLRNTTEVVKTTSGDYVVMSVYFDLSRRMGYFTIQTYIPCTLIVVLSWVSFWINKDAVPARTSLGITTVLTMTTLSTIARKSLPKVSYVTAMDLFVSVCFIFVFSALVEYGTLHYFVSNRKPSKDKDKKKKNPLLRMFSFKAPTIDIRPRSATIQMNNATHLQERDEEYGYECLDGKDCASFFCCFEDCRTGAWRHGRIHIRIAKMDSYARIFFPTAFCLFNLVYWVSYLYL
T2 sequence (P28472 whole entry): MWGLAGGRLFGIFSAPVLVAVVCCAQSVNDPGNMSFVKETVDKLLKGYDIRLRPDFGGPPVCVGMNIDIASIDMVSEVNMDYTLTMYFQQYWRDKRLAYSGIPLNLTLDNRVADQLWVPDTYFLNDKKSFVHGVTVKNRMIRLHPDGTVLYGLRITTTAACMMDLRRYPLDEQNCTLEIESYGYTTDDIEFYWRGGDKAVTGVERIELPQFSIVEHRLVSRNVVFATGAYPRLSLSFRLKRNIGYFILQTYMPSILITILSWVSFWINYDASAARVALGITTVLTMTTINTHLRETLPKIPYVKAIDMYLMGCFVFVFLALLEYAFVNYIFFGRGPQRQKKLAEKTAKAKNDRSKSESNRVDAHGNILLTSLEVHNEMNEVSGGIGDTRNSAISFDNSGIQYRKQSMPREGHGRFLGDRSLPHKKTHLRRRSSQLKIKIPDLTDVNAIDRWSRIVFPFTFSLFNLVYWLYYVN
T2 sequence (P31644 whole entry): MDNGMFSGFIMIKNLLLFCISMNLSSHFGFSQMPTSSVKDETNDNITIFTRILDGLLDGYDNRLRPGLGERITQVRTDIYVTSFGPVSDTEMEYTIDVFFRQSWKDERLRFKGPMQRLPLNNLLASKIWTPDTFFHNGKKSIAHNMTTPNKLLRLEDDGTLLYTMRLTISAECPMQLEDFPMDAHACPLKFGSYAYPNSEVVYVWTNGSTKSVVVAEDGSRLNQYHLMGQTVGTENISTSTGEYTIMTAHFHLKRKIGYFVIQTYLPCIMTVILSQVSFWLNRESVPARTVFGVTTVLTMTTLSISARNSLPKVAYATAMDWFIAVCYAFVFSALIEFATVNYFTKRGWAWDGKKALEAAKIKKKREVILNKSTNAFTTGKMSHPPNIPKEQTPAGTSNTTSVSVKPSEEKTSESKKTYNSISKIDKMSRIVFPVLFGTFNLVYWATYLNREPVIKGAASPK

[3] = molecular target: T3, GABA-A receptor; alpha-1/beta-3/gamma-2 (Homo sapiens) (UniProt P14867+P18507+P28472); assay: Inhibition of GABA-A benzodiazepine receptor alpha-1-beta-3-gamma-2 subunits at 1 uM
[4] = molecular target: GABA-A receptor; alpha-2/beta-3/gamma-2 (Homo sapiens) (UniProt P18507+P28472+P47869); assay: Inhibition of GABA-A benzodiazepine receptor alpha-2-beta-3-gamma-2 subunits at 1 uM
[5] = molecular target: GABA-A receptor; alpha-3/beta-3/gamma-2 (Homo sapiens) (UniProt P18507+P28472+P34903); assay: Inhibition of GABA-A benzodiazepine receptor alpha-3-beta-3-gamma-2 subunits at 1 uM
[6] = molecular target: T1, GABA-A receptor; alpha-6/beta-3/gamma-2; assay: Binding affinity against Gamma-aminobutyric acid A receptor alpha-6-beta-3-gamma-2
Method in brief: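 Cells scraped into PBS, spun at 3000g, resuspended in 10 mM KH₂PO₄/100 mM KCl pH 7.4. Nonspecific binding with 10⁻⁵ M diazepam; 1 h to equilibrium at 4 °C; filtration, ice-cold buffer wash, scintillation counting.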

[7] = molecular target: T4, GABA-A receptor; alpha-2/beta-3/gamma-2 (Homo sapiens, UniProt P18507+P28472+P47869); assay: Binding affinity for alpha-2-beta-3-gamma-2 GABA-A benzodiazepine receptor subunits
T4 sequence (P18507 whole entry): T2 sequence (P18507 whole entry)
T4 sequence (P28472 whole entry): T2 sequence (P28472 whole entry)
T4 sequence (P47869 whole entry): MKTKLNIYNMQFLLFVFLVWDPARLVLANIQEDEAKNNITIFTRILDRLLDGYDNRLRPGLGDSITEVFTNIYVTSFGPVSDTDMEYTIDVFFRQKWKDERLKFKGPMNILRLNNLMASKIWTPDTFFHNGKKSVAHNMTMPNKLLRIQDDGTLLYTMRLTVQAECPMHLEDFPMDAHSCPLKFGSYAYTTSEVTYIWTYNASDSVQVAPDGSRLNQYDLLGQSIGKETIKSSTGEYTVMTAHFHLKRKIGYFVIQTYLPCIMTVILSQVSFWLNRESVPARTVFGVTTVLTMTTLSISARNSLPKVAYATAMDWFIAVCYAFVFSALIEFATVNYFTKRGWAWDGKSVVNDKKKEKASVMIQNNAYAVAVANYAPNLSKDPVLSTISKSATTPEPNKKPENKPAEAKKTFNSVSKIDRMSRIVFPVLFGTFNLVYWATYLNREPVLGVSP

[8] = molecular target: T5, GABA-A receptor; alpha-3/beta-3/gamma-2 (Homo sapiens, UniProt P18507+P28472+P34903); assay: Binding affinity against alpha-3-beta-3-gamma-2 GABAA/BzR receptor subtype.
T5 sequence (P18507 whole entry): T2 sequence (P18507 whole entry)
T5 sequence (P28472 whole entry): T2 sequence (P28472 whole entry)
T5 sequence (P34903 whole entry): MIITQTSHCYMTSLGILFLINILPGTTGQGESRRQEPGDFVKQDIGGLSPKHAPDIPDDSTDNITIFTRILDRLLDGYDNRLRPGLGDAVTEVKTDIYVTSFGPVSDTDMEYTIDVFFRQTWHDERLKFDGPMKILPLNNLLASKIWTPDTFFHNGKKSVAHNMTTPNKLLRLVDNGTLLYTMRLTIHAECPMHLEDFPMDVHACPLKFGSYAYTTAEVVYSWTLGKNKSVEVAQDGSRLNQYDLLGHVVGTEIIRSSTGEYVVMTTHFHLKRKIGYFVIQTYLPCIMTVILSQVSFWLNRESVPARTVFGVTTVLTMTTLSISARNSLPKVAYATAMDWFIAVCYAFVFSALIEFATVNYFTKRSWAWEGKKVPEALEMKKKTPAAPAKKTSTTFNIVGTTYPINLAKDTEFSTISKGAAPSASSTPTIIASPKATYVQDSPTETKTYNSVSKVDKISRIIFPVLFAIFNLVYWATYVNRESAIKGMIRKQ

[9] = molecular target: T6, GABA-A receptor; alpha-1/beta-3/gamma-2 (Homo sapiens, UniProt P14867+P18507+P28472); assay: Binding affinity against alpha-1-beta-3-gamma-2 GABAA/BzR receptor subtype.
T6 sequence (P14867 whole entry): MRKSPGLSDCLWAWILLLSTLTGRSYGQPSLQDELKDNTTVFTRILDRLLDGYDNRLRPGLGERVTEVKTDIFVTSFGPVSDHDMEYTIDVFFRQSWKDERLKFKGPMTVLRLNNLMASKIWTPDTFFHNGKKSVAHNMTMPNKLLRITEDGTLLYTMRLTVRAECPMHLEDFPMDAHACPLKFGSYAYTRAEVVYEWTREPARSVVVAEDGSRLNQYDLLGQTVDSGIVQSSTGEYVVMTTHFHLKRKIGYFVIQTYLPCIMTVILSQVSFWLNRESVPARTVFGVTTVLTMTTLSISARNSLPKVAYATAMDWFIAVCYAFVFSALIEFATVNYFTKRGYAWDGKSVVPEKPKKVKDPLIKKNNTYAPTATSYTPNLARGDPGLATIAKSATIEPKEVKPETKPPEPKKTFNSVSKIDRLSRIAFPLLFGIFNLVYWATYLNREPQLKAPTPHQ
T6 sequence (P18507 whole entry): T2 sequence (P18507 whole entry)
T6 sequence (P28472 whole entry): T2 sequence (P28472 whole entry)

[10] = molecular target: T3, GABA-A receptor; alpha-1/beta-3/gamma-2 (Homo sapiens); assay: It is the ratio of Ki value for alpha-1-beta-3-gamma-2 to that of alpha-5-beta-3-gamma-2
[11] = molecular target: T4, GABA-A receptor; alpha-2/beta-3/gamma-2; assay: Binding affinity tested against alpha-2-beta-3-gamma-2 GABAA/BzR receptor subtype.

T1 sequence (Q16445 whole entry, one chain of several): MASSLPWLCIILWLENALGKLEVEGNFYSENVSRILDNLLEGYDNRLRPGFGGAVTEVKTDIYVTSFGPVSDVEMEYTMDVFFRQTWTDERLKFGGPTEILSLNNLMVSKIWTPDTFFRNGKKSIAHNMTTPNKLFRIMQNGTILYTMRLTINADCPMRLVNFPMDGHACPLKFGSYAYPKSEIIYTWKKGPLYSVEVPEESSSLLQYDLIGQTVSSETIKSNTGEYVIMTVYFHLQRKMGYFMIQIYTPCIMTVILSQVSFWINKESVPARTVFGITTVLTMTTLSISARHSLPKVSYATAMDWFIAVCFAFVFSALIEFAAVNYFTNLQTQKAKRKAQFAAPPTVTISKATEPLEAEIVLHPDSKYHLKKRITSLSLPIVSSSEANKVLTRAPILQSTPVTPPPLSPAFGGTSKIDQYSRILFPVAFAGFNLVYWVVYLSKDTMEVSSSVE

Row | Structure (SMILES) | inhibition [1] [%] | pKi [2] | inhibition [3] [%] | inhibition [4] [%] | inhibition [5] [%] | pKi [6] | pKi [7] | pKi [8] | pKi [9] | Ratio [10] | pKi [11]
1 | C#Cc1ccc2c(c1)C(=O)N1CC[C@H]1c1c(-c3nc(-c4ccccc4)no3)ncn1-2 | 14 | 6.43 | 10 | 29 | 15 |  |  |  |  |  | 
2 | CCOC(=O)c1ncn2c1CN(C)C(=O)c1cc(Br)ccc1-2 |  |  |  |  |  | 7.66 | 7.57 | 7.89 |  |  | 
3 | C#Cc1ccc2c(c1)C(=O)N1CCC[C@H]1c1c(-c3nc(-c4ccccc4)no3)ncn1-2 | 4 | 6.34 | 33 | 26 | 19 |  |  |  |  |  | 
4 | C#Cc1ccc2c(c1)C(=O)N(C)Cc1c(C(=O)OC(C)(C)C)ncn1-2 |  | 9.40 |  |  |  | 8.29 |  | 7.73 | 7.57 | 67.3 | 7.58
